T cruzi growth-1 = blocks T. cruzi growth in NIH3T3 culture. hit rate 5.9% among 77,000. inhibition, % at 8.34 µM. AID 624255. T. cruzi beta-gal in NIH3T3, GalScreen luminescence, 90 h;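 active = mean inhibition above about 93%, with at least 55% of replicates each passing it, limit read from the data, passing the limit was not always enough; inconclusive = only one of those two conditions holds; inactive = neither condition holds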
GASC1 inh = blocks human GASC-1 (KDM4C) demethylase activity; inhibition, % at 12.5 µM; Q9H3R0; GST-KDM4C 2-372, H3K9me3 peptide, LANCE TR-FRET; hit rate 0.15% among 96,000;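 active = mean replicate inhibition above about 25%, with at least 55% of replicates also reaching it, limit read from the data, passing the limit was not always enough; inconclusive = only one of those two conditions met; inactive = neither condition met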
Target sequence (Q9H3R0 2-372 limits assumed): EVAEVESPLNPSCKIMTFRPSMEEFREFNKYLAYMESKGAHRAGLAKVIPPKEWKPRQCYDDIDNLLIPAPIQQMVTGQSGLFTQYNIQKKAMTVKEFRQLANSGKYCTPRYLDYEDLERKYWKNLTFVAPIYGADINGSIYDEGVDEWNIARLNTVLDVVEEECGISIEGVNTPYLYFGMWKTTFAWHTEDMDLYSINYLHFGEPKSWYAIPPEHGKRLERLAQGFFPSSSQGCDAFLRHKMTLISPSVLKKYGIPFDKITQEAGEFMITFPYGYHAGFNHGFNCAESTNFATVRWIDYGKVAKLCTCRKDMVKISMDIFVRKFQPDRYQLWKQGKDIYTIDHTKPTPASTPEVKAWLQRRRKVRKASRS
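System: N-terminal GST-fused human GASC-1 (KDM4C) fragment, residues 2-372; amount: enzyme final amount 10 nM; incubation: reaction 30 min RT, detection step 1 h RT; medium: HEPES buffer, pH 7.5, plus ascorbate; technique: LANCE TR-FRET, Eu antibody, ULight-streptavidin, EDTA, ex 340 nm, em 618/671 nm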
Pf Dd2 inh = blocks growth of Plasmodium falciparum Dd2 parasites | P. falciparum Dd2 growth, SYBR Green, 72 h; stronger effect = lower value | activity change, % at 10 µM | hit rate 2.3% among 94,000 | AID 1159554; in the data active = activity change below about -80%; inconclusive = no clear call, values can overlap the other calls
IDH1 mut inh = blocks human IDH1 R132H reductase activity; O75874; diaphorase/resazurin fluorescence, 60 min; inhibition, % at 10 µM; hit rate 0.18% among 70,000; AID 624101; in the data active = inhibition above about 34%; inconclusive = no clear call, values can overlap the other calls; inactive = below about 11%;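 also: 0% = DMSO and 100% = no enzyme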
Target sequence (O75874 whole entry R132H): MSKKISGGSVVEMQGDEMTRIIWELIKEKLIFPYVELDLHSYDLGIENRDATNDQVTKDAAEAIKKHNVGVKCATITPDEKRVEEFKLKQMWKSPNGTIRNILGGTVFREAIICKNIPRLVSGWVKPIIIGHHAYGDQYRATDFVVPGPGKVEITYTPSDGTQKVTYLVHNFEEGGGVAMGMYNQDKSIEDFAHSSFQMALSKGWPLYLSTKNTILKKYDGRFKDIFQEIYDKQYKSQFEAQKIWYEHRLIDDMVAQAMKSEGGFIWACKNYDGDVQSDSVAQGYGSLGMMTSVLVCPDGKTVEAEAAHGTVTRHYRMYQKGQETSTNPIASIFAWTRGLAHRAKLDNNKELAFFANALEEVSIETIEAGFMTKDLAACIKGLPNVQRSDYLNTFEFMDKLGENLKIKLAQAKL
T cruzi growth-2 = inhibitors of T. cruzi proliferation. T. cruzi beta-gal in NIH3T3, GalScreen luminescence, 90 h. shares compounds with T cruzi growth-1. AID 651739. hit rate 72% among 5,600. inhibition, % at 8.35 µM;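 active = mean replicate inhibition above about 95% and at least 55% of replicates individually reaching it, limit read from the data; inconclusive = only one of the two criteria is met; inactive = neither criterion is met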
T cruzi growth-3 = inhibitors of T. cruzi proliferation; T. cruzi beta-gal in NIH3T3, GalScreen luminescence, 90 h; hit rate 21% among 5,600; inhibition, % at 2.09 µM; shares compounds with T cruzi growth-1;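 active = mean inhibition above about 95%, with at least 55% of replicates also reaching it, limit read from the data; inconclusive = meets just one of the two conditions; inactive = meets neither condition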;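 also: plate controls were neutral control median for no effect and positive control median for full effect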
NIH3T3 tox = cytotoxicity in mouse NIH/3T3 fibroblasts. hit rate 14% among 5,600. AID 651742. cytotoxicity (signal decrease), % at 8.35 µM. NIH/3T3 viability, CellTiter-Glo ATP luminescence, 90 h. shares compounds with T cruzi growth-1;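 active = mean signal decrease across replicates above about 35% based on untreated-well scatter, with enough replicates individually passing, limit read from the data; inconclusive = no rule stated though some were filed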;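 also: 0% = median of neutral control wells and 100% = median of positive control wells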
NIH3T3 tox 2 = kills mouse NIH/3T3 fibroblasts | hit rate 56% among 5,600 | AID 651744 | inhibition, % at 24.9 µM | shares compounds with T cruzi growth-1 | NIH/3T3 viability, CellTiter-Glo ATP luminescence, 90 h;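 active = mean loss of cell viability signal at or above a set limit, and enough replicates individually reaching it; inconclusive = meets only the mean limit or only the replicate share; inactive = meets neither condition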;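 also: 0% = median of neutral control wells and 100% = median of positive control wells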
* hit, by the source's call; ? = inconclusive; · = no result shown. Sampled rows, rich in hits. Any-hit rate of the full collection: about 5.8%.

SMILES | T cruzi growth-1 | GASC1 inh | Pf Dd2 inh | IDH1 mut inh | T cruzi growth-2 | T cruzi growth-3 | NIH3T3 tox | NIH3T3 tox 2
C[C@@H]1CCCCO[C@@H](CN(C)C(=O)Nc2ccc(F)cc2)[C@@H](C)CN([C@H](C)CO)C(=O)c2cc(NS(C)(=O)=O)ccc2O1 | 14.4 | -0.5 | 23.8 | · | · | · | · | ·
CO[C@@H]1CN(C)C(=O)c2ccc(NC(=O)c3nc4ccccc4s3)cc2OC[C@@H](C)N(Cc2ccncc2)C[C@@H]1C | · | -0.1 | -71.7 | 3.8 | · | · | · | ·
C[C@H]1CN([C@@H](C)CO)C(=O)Cc2cc(NS(=O)(=O)c3ccc(F)cc3)ccc2O[C@@H]1CN(C)C(=O)Nc1cccc2ccccc12 | 17.3 | 0.3 | -30.5 | 0.7 | · | · | · | ·
O=C(C[C@@H]1C[C@H]2c3cc(NC(=O)NC4CCCC4)ccc3O[C@H]2[C@H](CO)O1)NCc1ccccc1 | 102.0* | -1.1 | -20.3 | -0.6 | 11.1 | -29.2 | -8.1 | 21.7
COc1ccc(S(=O)(=O)Nc2ccc3c(c2)CC(=O)N([C@H](C)CO)C[C@@H](C)[C@H](CN(C)Cc2ccc4c(c2)OCO4)O3)cc1 | 109.2* | 14.4 | 14.2 | 0.0 | 107.8* | 53.2 | 1.3 | 8.2
Cc1cc(C)c2nc(-c3cccnc3)cc(C(=O)Nc3c(C)nn(Cc4ccccc4C)c3C)c2c1 | · | · | · | -0.3 | · | · | · | ·
O=C(NC1CCC1)[C@@H]1[C@@H](CO)[C@@H]2Cn3c(ccc(-c4ccccc4)c3=O)[C@@H]2N1CC1CC1 | · | 5.3 | 18.6 | · | · | · | · | ·
COc1ccccc1C#Cc1ccc2c(c1)O[C@H](CN(C)Cc1ccncc1)[C@@H](C)CN([C@@H](C)CO)S2(=O)=O | 127.5* | 0.8 | -77.0 | -0.5 | 92.6 | 98.3* | 73.9* | 104.0*
CN(C)C(=O)c1cccc(-c2ccc([C@H]3[C@@H](CO)N4CCCCN(C(=O)C5CCCC5)C[C@H]34)cc2)c1 | 102.6* | · | 10.8 | · | 98.2* | 91.6 | 3.2 | -2.8
CCc1cnc(N2[C@H](CO)[C@H](c3ccc(C#CC(C)C)cc3)[C@@H]2C#N)s1 | 89.4 | 1.7 | 2.2 | · | · | · | · | ·
C[C@H]1CCCCO[C@H](CN(C)S(=O)(=O)c2ccc(F)cc2)[C@@H](C)CN([C@@H](C)CO)C(=O)c2cc(NS(=O)(=O)c3ccc(F)cc3)ccc2O1 | 99.0* | 0.8 | -64.1 | -0.7 | 110.2* | 67.7 | 2.8 | -2.9
COCCNC(=O)C[C@H]1CC[C@@H]2[C@H](COC[C@H](O)CN2S(=O)(=O)c2ccccc2C)O1 | -26.5 | -0.6 | 4.1 | · | · | · | · | ·
C[C@H]1CN([C@@H](C)CO)S(=O)(=O)c2ccc(C#Cc3ccccc3)cc2O[C@@H]1CN(C)C(=O)Nc1ccc2c(c1)OCO2 | 130.8* | -1.4 | -52.6 | -0.2 | 106.0* | 75.5 | 19.5 | 12.6
C[C@@H]1CCCCO[C@@H](CN(C)S(=O)(=O)c2ccccc2)[C@H](C)CN([C@@H](C)CO)C(=O)c2cc(NC(=O)Nc3ccc(C(F)(F)F)cc3)ccc2O1 | 109.3* | 2.0 | -75.2 | · | 104.4* | 114.6* | 13.0 | 1.2
O=C(C[C@H]1C[C@@H]2c3cc(NC(=O)Nc4ccccc4)ccc3O[C@@H]2[C@H](CO)O1)NCc1cccc(F)c1 | 39.4 | -3.4 | -57.1 | 0.6 | · | · | · | ·
COc1ccc(CN(C)C[C@H]2Oc3ccc(NS(=O)(=O)c4ccc(C)cc4)cc3CC(=O)N([C@H](C)CO)C[C@H]2C)cc1 | 114.7* | -5.7 | -16.8 | 0.5 | 107.9* | 36.5 | 8.9 | ?
CC(C)NC(=O)N1[C@H](C#N)[C@@H](c2ccc(C#CC3CC3)cc2)[C@@H]1CO | ? | 0.8 | -32.0 | · | 108.7* | 82.3 | 8.6 | 7.3
COc1ccc(-c2cnc3c(c2)C(=O)N([C@@H](C)CO)C[C@H](C)[C@@H](CN(C)Cc2ccc(C(=O)O)cc2)O3)cc1 | -38.4 | 0.1 | 46.5 | -0.3 | · | · | · | ·
COc1ccc(NC(=O)N(C)C[C@H]2Oc3cc(-c4ccc(C)cc4)ccc3S(=O)(=O)N([C@H](C)CO)C[C@@H]2C)cc1 | 114.3* | -3.4 | -79.9 | -1.9 | 94.5 | 25.6 | 29.4 | 26.9
C[C@@H]1CN([C@@H](C)CO)C(=O)c2cccc(NC(=O)Nc3ccc(C(F)(F)F)cc3)c2O[C@H]1CN(C)Cc1ccc2c(c1)OCO2 | ? | · | -47.7 | · | 105.3* | 117.3* | 2.7 | 54.9*
COc1ccc(-c2ccc([C@H]3[C@@H](CO)N4C(=O)CN(C(=O)NC(C)C)C[C@H]34)cc2)cc1 | · | 1.0 | -45.9 | · | · | · | · | ·
CO[C@@H]1CN(C)C(=O)c2ccc(NC(=O)c3ccccn3)cc2OC[C@@H](C)N(Cc2ccccn2)C[C@H]1C | -0.5 | · | -23.5 | · | · | · | · | ·
C[C@H]1CCCCO[C@H](CN(C)Cc2ccc(C(F)(F)F)cc2)[C@@H](C)CN([C@@H](C)CO)C(=O)c2cc(NS(=O)(=O)c3ccccc3)ccc2O1 | ? | 0.3 | -36.0 | · | 91.0 | 96.5* | 2.8 | 104.4*
O=C(c1cccc(F)c1)N1CCCCN2[C@@H](CO)[C@H](c3ccc(C#CC4(O)CCCC4)cc3)[C@@H]2C1 | ? | 0.4 | 10.5 | · | 91.9 | 83.5 | 6.4 | ?
C[C@H](CO)N1C[C@H](C)[C@H](CN(C)Cc2ccc3c(c2)OCO3)OCCCC[C@H](C)Oc2ccc(NS(=O)(=O)c3ccc(Cl)cc3)cc2C1=O | 80.4 | 0.2 | -59.6 | · | · | · | · | ·
SMILES | T cruzi growth-1 | GASC1 inh | Pf Dd2 inh | IDH1 mut inh | T cruzi growth-2 | T cruzi growth-3 | NIH3T3 tox | NIH3T3 tox 2
C[C@H](CO)N1C[C@H](C)[C@H](CN(C)C(=O)c2ccc3c(c2)OCO3)Oc2ncc(C#Cc3ccccc3F)cc2C1=O | 56.3 | -0.3 | -73.5 | · | · | · | · | ·
COc1ccc2c3c([nH]c2c1)[C@H](CO)N(C(=O)C1CC1)CC31CN(C)C1 | · | -0.3 | 24.7 | · | · | · | · | ·
CC(C)CC#Cc1ccc2c(c1)O[C@@H](CN(C)Cc1ccc3c(c1)OCO3)[C@@H](C)CN([C@@H](C)CO)S2(=O)=O | 47.2 | -3.1 | -63.5 | 0.0 | · | · | · | ·
O=C(C[C@H]1CC[C@@H]2[C@H](COC[C@H](O)CN2S(=O)(=O)c2cccc(F)c2)O1)Nc1ccc(-c2ccccc2)cc1 | 101.2* | -0.1 | -27.1 | · | 97.8* | 88.1 | 43.9* | 103.8*
CN1C[C@@H](O)COC[C@@H]2O[C@H](CC(=O)N3CCN(c4ccccc4)CC3)CC[C@H]21 | 109.1* | 1.1 | -27.9 | · | 90.2 | 71.2 | -2.6 | -4.4
O=C(c1ccccc1)N1CC[C@@H]2[C@@H](CO)Nc3ccc(C#Cc4ccccc4F)cc3[C@@H]21 | 101.5* | 0.7 | -53.3 | · | 106.1* | 70.9 | -5.0 | 95.8*
COc1ccc(CN(C)C[C@@H]2OCCCC[C@H](C)Oc3ccc(NC(=O)CCC(F)(F)F)cc3C(=O)N([C@@H](C)CO)C[C@H]2C)cc1 | 28.2 | -1.3 | -45.3 | 3.6 | · | · | · | ·
COc1ccc(NC(=O)N2CCCCN3[C@H](C2)[C@H](c2ccc(C#Cc4ccccc4)cc2)[C@@H]3CO)cc1 | 99.4* | · | -2.2 | · | 109.3* | 57.2 | 26.6 | 56.5*
C[C@H]1CN([C@@H](C)CO)S(=O)(=O)c2ccc(/C=C/c3ccccc3)cc2O[C@@H]1CN(C)C(=O)Nc1cccc(F)c1 | 125.3* | 0.6 | -19.2 | 2.2 | 95.1* | 100.3* | ? | 47.1*
C[C@H](CO)N1C[C@H](C)[C@@H](CN(C)S(=O)(=O)c2ccccc2)OCCCC[C@H](C)Oc2ccc(NC(=O)Nc3ccc(F)cc3)cc2C1=O | 108.7* | -1.3 | -61.3 | 0.9 | 106.4* | 58.6 | -2.7 | 14.0
